Source: PubChem BioAssay
A selection: hits, their analogues and other compounds. The true share with any hit is near 3.2%.
14-3-3 Bad PPI = inhibitors of 14-3-3 zeta/Bad binding, primary screen, biochemical, TR-FRET, bovine 14-3-3 zeta | 14-3-3 protein zeta/delta (Bos taurus), P63103 | TR-FRET 14-3-3zeta/Dy647-pBad peptide displacement, 1 h | inhibition, % at 21.7 µM | 220,000 compounds, 0.71% hits;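 active means inhibition above about 70%, limit read from the data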;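 further: 0% = full 14-3-3 plus peptide FRET controls and 100% = background without 14-3-3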
Hck Nef HTS = inhibitors of Nef-activated human Hck kinase, primary screen, biochemical, Z-Lyte FRET, 384-well, Hck-YEEI. inhibition, % at 20 µM. Recombinant Hck-YEEI plus Nef, Z-Lyte FRET kinase assay. 220,000 compounds, 0.68% hits. Tyrosine-protein kinase HCK (Homo sapiens), P08631;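 active means Hck-Nef kinase inhibition above about 50%, limit read from the data; inactive means inhibition below that limit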;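 further: 0% = DMSO with Hck plus Nef and 100% = Hck alone without Nef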
Target sequence (P08631 whole entry, looked up): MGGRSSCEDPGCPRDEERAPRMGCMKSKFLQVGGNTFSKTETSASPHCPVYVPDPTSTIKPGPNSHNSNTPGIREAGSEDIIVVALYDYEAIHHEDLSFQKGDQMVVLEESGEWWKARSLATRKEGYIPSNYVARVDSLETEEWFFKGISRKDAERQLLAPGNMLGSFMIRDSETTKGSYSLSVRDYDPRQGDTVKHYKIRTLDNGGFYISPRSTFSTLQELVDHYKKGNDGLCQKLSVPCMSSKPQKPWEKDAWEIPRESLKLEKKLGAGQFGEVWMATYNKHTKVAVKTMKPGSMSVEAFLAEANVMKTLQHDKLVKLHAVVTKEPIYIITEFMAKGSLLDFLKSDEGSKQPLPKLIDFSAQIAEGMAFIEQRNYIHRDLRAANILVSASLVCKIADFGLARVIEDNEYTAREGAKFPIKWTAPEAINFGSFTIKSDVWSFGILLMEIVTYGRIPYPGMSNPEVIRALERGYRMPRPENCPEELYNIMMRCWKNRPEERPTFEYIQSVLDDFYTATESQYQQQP
Mcl1 Bid PPI = Mcl-1/Bid binding inhibitors, primary screen, biochemical, TR-FRET, 1536-well; 220,000 compounds, 0.97% hits; inhibition, % at 21.7 µM; TR-FRET Mcl-1/Bid-Dy647 peptide binding;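 active means compounds that cut the binding signal by more than half at the single screening dose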;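 further: His-tagged Mcl-1 with europium anti-His antibody binding Bid BH3 peptide; 0% = Mcl-1 plus peptide wells and 100% = peptide-only wells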
Bim-Mcl-1 = inhibitors of Bim peptide binding to Mcl-1, primary screen, biochemical, bead-based flow cytometry, multiplex | AID 1009, 2008 | Induced myeloid leukemia cell differentiation protein Mcl-1 (Homo sapiens), Q07820 | 190,000 compounds, 0.1% hits | inhibition, % at 10 µM | Bim peptide-Mcl-1 binding; in the data active means inhibition above about 40%;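 further: 0% = no compound tracer wells and 100% = peptide blocker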
Mcl1-Noxa inh = Mcl-1/Noxa binding inhibitors, primary screen, biochemical, TR-FRET, 1536-well | Induced myeloid leukemia cell differentiation protein Mcl-1 (Homo sapiens), Q07820 | TR-FRET Mcl-1/Noxa peptide binding, 2 h | inhibition, % at 21.7 µM | 220,000 compounds, 1.5% hits | AID 1022, 2008;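 active means compounds that cut the protein-peptide binding signal by more than 50% relative to plate controls in a single-dose test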;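 further: His-tagged Mcl-1 with rhodamine Noxa BH3 peptide and terbium anti-His antibody; 0% = Mcl-1 plus Noxa peptide wells and 100% = peptide-only wells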
Calb biofilm kill = clotrimazole potentiators killing C. albicans biofilm, primary screen, 4-compound mixtures; C. albicans biofilm persisters + clotrimazole, fluorescence viability; primary screen in compound mixtures of four per well; inhibition, % at 7.6 µM; 120,000 compounds, 0.02% hits; AID 1242, 2008;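 active means inhibition above 30.3% in the primary screen of four-compound pools, then above 30% when the compound was retested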;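 further: compounds exposed to preformed 24 h biofilms for 48 h; 0% = untreated biofilm control and 100% = clotrimazole plus chlorhexidine kill blank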
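Test system: C. albicans CAF4-2 wild-type biofilms; buffer or medium: RPMI/MOPS medium, pH 7.0; schedule: 24 h biofilm formation, then 48 h compound exposure, 37 °C; detection: Alamar Blue fluorescence; measure: percent inhibition of biofilm viability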
Hck-Nef confirm = retest of Hck:Nef kinase inhibitor hits, confirmation, biochemical, Z-Lyte FRET, 384-well, p-Tyr peptide counterscreen | shares compounds with Hck Nef HTS | Recombinant Hck-YEEI:Nef, Z-Lyte FRET kinase assay | calls only at 10 µM | 1,300 compounds, 28% hits | AID 463188, 2010;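 active means average inhibition of at least 50%, with Z-scores no higher than 3 in both the phospho-tyrosine peptide and fluorescence counterscreens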
* marks the source's active call; other numbers are inactive results; i = inactive; . = no result shown; + = active, no number.

SMILES	14-3-3 Bad PPI	Hck Nef HTS	Mcl1 Bid PPI	Bim-Mcl-1	Mcl1-Noxa inh	Calb biofilm kill	Hck-Nef confirm
CCOC(=O)c1ccc(N2NC(=O)/C(=C/c3ccc(OC(=O)c4ccco4)c(OC)c3)C2=O)cc1	2	21	-43	9	56*	16	.
COc1cc(OC)c(OC)cc1/C=N/Nc1nc2ccccc2[nH]1	-8	4	-48	.	6	19	.
c1cc2c3c(cccc3c1)C(N1CCCCCC1)=N2	5	2	-28	-5	0	.	.
O=C(Nc1nc(-c2ccco2)cs1)c1ccccc1	-28	2	5	-1	54*	.	.
CCc1c(C)nc(SCC(=O)N2CCN(c3ccccc3OC)CC2)[nH]c1=O	-9	25	-19	0	6	-1	.
O=C1NN(c2ccccc2)C(=O)/C1=C\c1coc2ccc(O)cc2c1=O	16	71*	-96	.	43	17	+
O=C(O)C1CC(c2ccccc2)=NO1 (stereo not drawn)	11	0	-44	0	11	.	.
CN1c2cccc3cccc(c23)N(C)C1c1cccs1	6	0	-46	-1	41	.	.
Cc1cc(-c2nnc(CSc3nnc(NC(=O)c4ccc(C(C)(C)C)cc4)s3)o2)ccc1[N+](=O)[O-]	-3	26	-27	.	-15	27	.
COc1cc2c(C#N)c(N3CCCC3)nc(N)c2c(N)n1	12	63*	-43	.	19	10	+
CCc1cc(-c2[nH]ncc2-c2ccc3c(c2)OCO3)c(O)cc1O	1	65*	3	-12	18	6	+
O=C(N/N=C/c1cccc([N+](=O)[O-])c1)c1ccccc1-n1cccc1	5	58*	-17	-1	4	10	i
COC(=O)COc1ccc2c(=O)c(-c3ccccc3)coc2c1	2	0	-1	.	-1	11	.
Cc1ccccc1C(=O)Nc1nc(-c2cccnc2)cs1	14	51*	18	.	75*	15	+
O=C1CSC(c2cccnc2)N1c1ccc(Cl)cc1 (stereo not drawn)	-15	1	79*	0	0	5	.
CCOc1ccc(CN2CCN(Cc3cn(CC)nc3C)CC2CCO)cc1 (stereo not drawn)	-10	22	-11	0	12	28	.
CCN1CCN(CCOCCOc2ccccc2-c2ccccc2)CC1	71*	12	39	2	25	6	.
Cc1cc(=O)oc2cc(OCc3ccc(C(=O)OCC(=O)Nc4ccc(N(C)C)cc4)cc3)ccc12	79*	147*	92*	0	96*	8	i
O=C(N=Nc1c(O)n(C2OC(=O)c3ccccc32)c2ccccc12)c1ccco1 (stereo not drawn)	52	65*	45	.	46	22	i
O=C(Nc1cc(C(F)(F)F)ccc1N1CCCCC1)c1cccc([N+](=O)[O-])c1	-2	-1	-4	-2	.	.	.
Cc1ccc(NC(=O)COc2ccc(/C=C3/SC(=Nc4ccccc4)N(Cc4cccnc4)C3=O)cc2)cc1	9	90*	-11	-4	-8	.	+
COc1cc(/C=C(\C#N)c2nc3ccc(C)cc3[nH]2)c([N+](=O)[O-])cc1OC	-6	1	-6	-5	18	.	.
Cc1nc(-c2cccc(NC(=O)c3cccs3)c2)cs1	-2	8	5	0	-2	9	.
CCN(C(=O)c1cccs1)c1nnc(-c2ccncc2)s1	9	1	-12	1	5	.	.
COc1ccc(-c2ccc(/C=N/NC(=O)Cc3nnc(N)s3)o2)cc1Cl	0	79*	-16	.	39	15	i
SMILES	14-3-3 Bad PPI	Hck Nef HTS	Mcl1 Bid PPI	Bim-Mcl-1	Mcl1-Noxa inh	Calb biofilm kill	Hck-Nef confirm
CCN(CC)c1ccc(-c2nnc(SCC(=O)Nc3ccccc3C#N)n2-c2ccccc2)cc1	11	66*	-21	-2	-12	.	+
CSc1nnc(-c2ccccc2)c(-c2ccccc2)n1	-5	6	-19	.	3	14	.
BrC(=C\c1ccccc1)/C=N/N1CCN(c2ccccc2)CC1	-3	4	-43	43*	24	16	.
CCc1sc(/C=C(/C#N)C(N)=S)cc1[N+](=O)[O-]	-12	63*	-25	39	43	-11	i
COc1ccc2c(Cl)c(C(=O)NCCCn3ccnc3)sc2c1	-6	19	-37	-1	20	.	.
CC/C=C/C(=O)N1CC2(CC(c3cccc(NC(=O)CC(c4ccccc4)c4ccccc4)c3)=NO2)C[C@@H]1C(N)=O (stereo partly drawn)	-5	53*	-24	.	-17	19	i
Oc1cc2c(cc1C(c1ccc(Br)cc1)N1CCCC1)OCO2 (stereo not drawn)	30	73*	90*	4	82*	16	i
Cn1cc(C(=O)c2ccc(Cl)cc2)cc1-c1nc2ccccc2n1C	.	-1	.	0	.	.	.
O=C(CSc1n[nH]c(-c2ccccc2)n1)Nc1ncc(Br)cc1Br	3	-2	7	-4	0	.	.
Cc1ccc(NC(=O)COc2ccc(/C=N/NC(=O)CSCc3ccccc3)cc2)cc1	2	1	-5	1	23	.	.
O=C(O)CS(=O)(=O)CC(=O)O	20	-1	58*	-3	23	.	.
CCCCCCn1ccc(=N)cc1	4	0	-7	1	-7	.	.
Cc1cccc(/C=N\Nc2cn[nH]c(=O)c2Cl)c1	22	46	-16	1	-1	.	.
COc1ccc(NC(=O)Nc2ccccc2F)c([N+](=O)[O-])c1	-1	0	-21	0	12	11	.
